Test results reported in ChEMBL document CHEMBL3407418, “Fragment-based drug discovery of 2-thiazolidinones as BRD4 inhibitors: 2. Structure-based optimization” (J Med Chem, 2015).
The source made the active and inactive calls. No cut-off for these calls is given here.

Tests used:
[1] = biological target: T1, Bromodomain-containing protein 4 (Homo sapiens, UniProt O60885); assay: Inhibition of BRD4 in human HT-29 cells assessed as reduction in c-Myc protein expression at 5 and 10 uM after 24 hrs by Western blotting method; format: cell-based
How it was run: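 HT-29 cells seeded overnight, then treated 24 h; lysed in 1×SDS buffer (50 mmol/L Tris-HCl pH 6.8, 100 mmol/L DTT, 2% SDS, 10% glycerol), boiled 10 min. c-Myc immunoblotted with GAPDH loading control, peroxidase secondary antibodies, ECL detection. Repeated three times.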

[2] = biological target: T1, Bromodomain-containing protein 4; assay: Inhibition of BRD4 in human HT-29 cells assessed as reduction in c-myc mRNA expression at 0.3125 uM to 5 uM uM after 24 hrs by RT-qPCR method; format: cell-based
How it was run: (§1)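 HT-29 cells seeded overnight and exposed to compounds for 24 h; total RNA isolated, reverse-transcribed, and analysed by RT-qPCR with c-myc primers. Relative c-myc mRNA normalised to β-actin and expressed versus untreated control.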

[3] = biological target: T1, Bromodomain-containing protein 4; assay: Inhibition of BRD4 in human HT-29 cells assessed as reduction in c-myc mRNA expression at 5 uM after 24 hrs by RT-qPCR method; format: cell-based; how it was run: as §1
CYP2D6 = CYP2D6 (Homo sapiens, UniProt P10635); assay: (§2) Inhibition of CYP2D6 in human liver microsomes at 10 uM using dextromethorphan substrate preincubated for 5 mins before NADPH addition and measured after 20 mins post NADPH addition; format: ADME; conditions: liver microsomes, probe dextromethorphan
Chain of CYP2D6 (P10635 whole entry): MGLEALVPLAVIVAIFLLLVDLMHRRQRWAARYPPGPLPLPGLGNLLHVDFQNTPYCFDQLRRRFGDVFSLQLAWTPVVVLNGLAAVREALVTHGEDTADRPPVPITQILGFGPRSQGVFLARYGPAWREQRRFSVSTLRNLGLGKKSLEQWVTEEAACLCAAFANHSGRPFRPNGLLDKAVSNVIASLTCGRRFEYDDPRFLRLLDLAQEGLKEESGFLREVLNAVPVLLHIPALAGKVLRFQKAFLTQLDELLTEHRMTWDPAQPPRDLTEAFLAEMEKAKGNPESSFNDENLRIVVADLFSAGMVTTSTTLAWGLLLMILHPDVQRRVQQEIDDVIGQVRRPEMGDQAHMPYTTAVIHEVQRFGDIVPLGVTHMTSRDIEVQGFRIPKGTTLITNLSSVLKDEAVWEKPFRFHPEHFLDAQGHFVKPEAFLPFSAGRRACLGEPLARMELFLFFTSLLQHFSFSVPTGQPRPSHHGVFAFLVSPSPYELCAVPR
How it was run: (§3)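 Human liver microsomes 0.2 mg/mL, 1 mmol NADPH, 100 mmol phosphate pH 7.4, probe cocktail (10 μM midazolam, 100 μM testosterone, 10 μM dextromethorphan, 20 μM diclofenac, 100 μM phenacetin, 100 μM mephenytoin), test compound 10 μM or PBS; organic solvent <1%. 5 min preincubation at 37 °C, NADPH-generating system start, 20 min reaction; inhibition from metabolite formation relative to PBS.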

CYP2C9 = CYP2C9 (Homo sapiens, UniProt P11712); assay: (§4) Inhibition of CYP2C9 in human liver microsomes at 10 uM using diclofenac substrate preincubated for 5 mins before NADPH addition and measured after 20 mins post NADPH addition; format: ADME; conditions: liver microsomes, probe diclofenac; how it was run: as §3
Chain of CYP2C9 (P11712 whole entry): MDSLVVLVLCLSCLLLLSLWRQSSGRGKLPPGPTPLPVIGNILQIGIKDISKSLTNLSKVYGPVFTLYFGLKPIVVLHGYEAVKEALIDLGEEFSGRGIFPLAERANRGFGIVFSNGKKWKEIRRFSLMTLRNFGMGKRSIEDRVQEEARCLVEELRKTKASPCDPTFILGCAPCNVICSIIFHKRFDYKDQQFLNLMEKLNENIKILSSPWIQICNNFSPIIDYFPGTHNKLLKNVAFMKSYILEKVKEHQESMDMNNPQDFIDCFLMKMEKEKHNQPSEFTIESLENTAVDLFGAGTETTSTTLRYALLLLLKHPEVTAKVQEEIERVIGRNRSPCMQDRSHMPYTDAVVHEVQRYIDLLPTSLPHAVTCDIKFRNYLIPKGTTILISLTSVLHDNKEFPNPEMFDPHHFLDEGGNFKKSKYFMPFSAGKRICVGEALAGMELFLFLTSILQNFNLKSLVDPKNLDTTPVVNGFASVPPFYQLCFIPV

CYP1A2 = biological target: T2, CYP1A2 (Homo sapiens, UniProt P05177); assay: Inhibition of CYP1A2 in human liver microsomes at 10 uM using phenacetin substrate preincubated for 5 mins before NADPH addition and measured after 20 mins post NADPH addition; format: ADME; conditions: probe phenacetin; how it was run: as §3
T2 sequence (P05177 whole entry): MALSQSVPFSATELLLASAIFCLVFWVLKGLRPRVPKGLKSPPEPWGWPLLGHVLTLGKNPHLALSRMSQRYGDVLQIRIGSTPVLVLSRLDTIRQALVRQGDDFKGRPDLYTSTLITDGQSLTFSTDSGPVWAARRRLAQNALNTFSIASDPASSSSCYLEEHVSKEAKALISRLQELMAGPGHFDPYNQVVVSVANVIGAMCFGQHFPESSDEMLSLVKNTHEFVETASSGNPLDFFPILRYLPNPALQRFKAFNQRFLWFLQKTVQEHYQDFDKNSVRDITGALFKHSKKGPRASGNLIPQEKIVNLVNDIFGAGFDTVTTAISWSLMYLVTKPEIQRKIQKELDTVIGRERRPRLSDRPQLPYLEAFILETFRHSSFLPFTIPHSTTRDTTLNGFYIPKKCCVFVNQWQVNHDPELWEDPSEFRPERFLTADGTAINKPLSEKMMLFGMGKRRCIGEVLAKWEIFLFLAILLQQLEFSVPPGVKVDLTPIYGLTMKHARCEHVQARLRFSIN

Cytochrome P450 3A4 = Cytochrome P450 3A4 (Homo sapiens, UniProt P08684); assay: Time dependent inhibition of CYP3A4 in human liver microsomes at 10 uM using midazolam substrate preincubated for 5 mins before NADPH addition and measured after 20 mins post NADPH addition; format: ADME
Chain of Cytochrome P450 3A4 (P08684 whole entry): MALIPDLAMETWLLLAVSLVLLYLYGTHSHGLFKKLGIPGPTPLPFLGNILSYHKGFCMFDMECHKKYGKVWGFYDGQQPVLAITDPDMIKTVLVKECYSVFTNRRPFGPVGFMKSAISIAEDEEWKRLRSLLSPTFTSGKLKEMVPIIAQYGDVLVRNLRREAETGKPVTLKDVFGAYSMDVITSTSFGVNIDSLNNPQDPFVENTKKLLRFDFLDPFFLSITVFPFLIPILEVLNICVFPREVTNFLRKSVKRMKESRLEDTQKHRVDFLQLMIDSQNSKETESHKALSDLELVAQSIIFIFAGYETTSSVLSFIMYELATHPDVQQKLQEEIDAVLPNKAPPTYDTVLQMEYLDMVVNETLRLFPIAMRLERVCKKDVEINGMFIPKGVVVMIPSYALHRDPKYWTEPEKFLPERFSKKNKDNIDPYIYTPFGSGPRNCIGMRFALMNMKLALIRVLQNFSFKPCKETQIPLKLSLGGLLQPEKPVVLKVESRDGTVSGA

Cytochrome P450 2D6 [4] = biological target: T3, Cytochrome P450 2D6 (Homo sapiens, UniProt P10635); assay: Time dependent inhibition of CYP2D6 in human liver microsomes at 10 uM using dextromethorphan substrate preincubated for 5 mins before NADPH addition and measured after 20 mins post NADPH addition; format: ADME
T3 sequence (P10635 whole entry): as the sequence (P10635 whole entry) above

Cytochrome P450 2C9 [5] = biological target: T4, Cytochrome P450 2C9 (Homo sapiens, UniProt P11712); assay: Time dependent inhibition of CYP2C9 in human liver microsomes at 10 uM using diclofenac substrate preincubated for 5 mins before NADPH addition and measured after 20 mins post NADPH addition; format: ADME
T4 sequence (P11712 whole entry): as the sequence (P11712 whole entry) above

Cytochrome P450 1A2 = biological target: T5, Cytochrome P450 1A2 (Homo sapiens, UniProt P05177); assay: Time dependent inhibition of CYP1A2 in human liver microsomes at 10 uM using phenacetin substrate preincubated for 5 mins before NADPH addition and measured after 20 mins post NADPH addition; format: ADME
T5 sequence (P05177 whole entry): T2 sequence (P05177 whole entry)

Cytochrome P450 2C19 = Cytochrome P450 2C19 (Homo sapiens, UniProt P33261); assay: Time dependent inhibition of CYP2C19 in human liver microsomes at 10 uM using mephenytoin substrate preincubated for 5 mins before NADPH addition and measured after 20 mins post NADPH addition; format: ADME
Chain of Cytochrome P450 2C19 (P33261 whole entry): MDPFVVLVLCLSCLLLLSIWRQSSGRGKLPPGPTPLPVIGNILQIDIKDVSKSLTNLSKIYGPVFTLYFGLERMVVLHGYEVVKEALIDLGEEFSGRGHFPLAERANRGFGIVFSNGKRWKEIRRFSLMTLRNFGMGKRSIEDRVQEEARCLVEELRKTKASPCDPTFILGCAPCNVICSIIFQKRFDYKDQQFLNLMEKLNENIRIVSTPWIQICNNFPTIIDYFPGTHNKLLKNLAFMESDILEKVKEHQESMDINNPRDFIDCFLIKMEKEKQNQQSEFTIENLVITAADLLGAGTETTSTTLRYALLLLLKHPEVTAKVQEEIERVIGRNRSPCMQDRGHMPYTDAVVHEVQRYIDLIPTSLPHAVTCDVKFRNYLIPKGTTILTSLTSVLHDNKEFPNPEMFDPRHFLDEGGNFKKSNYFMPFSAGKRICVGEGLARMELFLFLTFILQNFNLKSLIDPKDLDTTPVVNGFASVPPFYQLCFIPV

Cytochrome P450 2C9 [6] = biological target: T4, Cytochrome P450 2C9; assay: as §4; format: ADME; conditions: microsomes, 20 min, 10 µM; how it was run: as §3
[7] = biological target: T1, Bromodomain-containing protein 4; assay: Inhibition of BRD4 in human HT-29 cells assessed as reduction in c-myc mRNA expression at 0.3125 uM after 24 hrs by RT-qPCR method; format: cell-based; how it was run: as §1
Cytochrome P450 2D6 [8] = biological target: T3, Cytochrome P450 2D6; assay: as §2; format: ADME; conditions: microsomes, 20 min, 10 µM; how it was run: as §3

Structure (SMILES)	inhibition [1]	inhibition [2]	inhibition [3]	inhibition at 20 min, 10 µM (CYP2D6)	inhibition at 20 min, 10 µM (CYP2C9)	inhibition at 20 min, 10 µM (CYP1A2)	TDI (Cytochrome P450 3A4)	TDI (Cytochrome P450 2D6 [4])	TDI (Cytochrome P450 2C9 [5])	TDI (Cytochrome P450 1A2)	TDI (Cytochrome P450 2C19)	inhibition (INH) (Cytochrome P450 2C9 [6])	inhibition [7]	inhibition (INH) (Cytochrome P450 2D6 [8])
O=C(Nc1cc(-c2csc(=O)[nH]2)cc(S(=O)(=O)NC2CCCC2)c1)C1CC1	Active	Active	> 60%	17%	14%	29%	Not Active	Not Active	Not Active	Not Active	Not Active	–	–	–
Cc1c(Br)cc(-c2csc(=O)[nH]2)cc1S(=O)(=O)NC1CCCC1	Active	Active	> 60%	39%	–	47%	–	–	Active	–	–	Not Active	–	–
Cc1c(N)cc(-c2csc(=O)[nH]2)cc1S(=O)(=O)NC1CCCC1	Active	Active	90%	3%	–	17%	Not Active	Not Active	Not Active	Not Active	Not Active	Not Active	Active	–
Nc1ccc(-c2csc(=O)[nH]2)cc1S(=O)(=O)NC1CCCC1	–	–	–	18%	74%	22%	Active	–	–	–	–	–	–	–
Cc1ccc(-c2csc(=O)[nH]2)cc1S(=O)(=O)NC1CCCC1	–	–	–	27%	–	52%	–	–	Active	–	Active	Not Active	–	–
COc1ccc(-c2csc(=O)[nH]2)cc1S(=O)(=O)NC1CCCC1	–	–	–	–	10%	3%	–	Active	–	–	Active	–	–	Not Active
